Data as given in PubChem BioAssay AID504436 (Sanford-Burnham Center for Chemical Genomics, 2011).
Active and inactive are the calls of the source.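 The calls were made as follows: active = mean IC50 below 20 µM in the confirmatory beta-arrestin antagonist test; inactive = the rest.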

biological target: Apelin receptor (Homo sapiens) (UniProt P35414); test: APJ receptor antagonists, beta-arrestin recruitment, SAR follow-up, cell-based, CHO-K1 AGTRL-1, PathHunter luminescence, set 5 (AID 504436); settings: antagonist
How it was run: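 Incubation – overnight seeding, 90 min exposure at 25 °C, 60 min detection · Assay system – CHO-K1 cells with ProLink-tagged APJ and EA-fused beta-arrestin · Reagent – Apelin-13, 10 nM final · Dosing – test compounds as a dose-response series · Measured by – enzyme-fragment complementation luminescence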

Apelin receptor (Homo sapiens), sequence (P35414 whole entry, looked up, the tested form may be a part): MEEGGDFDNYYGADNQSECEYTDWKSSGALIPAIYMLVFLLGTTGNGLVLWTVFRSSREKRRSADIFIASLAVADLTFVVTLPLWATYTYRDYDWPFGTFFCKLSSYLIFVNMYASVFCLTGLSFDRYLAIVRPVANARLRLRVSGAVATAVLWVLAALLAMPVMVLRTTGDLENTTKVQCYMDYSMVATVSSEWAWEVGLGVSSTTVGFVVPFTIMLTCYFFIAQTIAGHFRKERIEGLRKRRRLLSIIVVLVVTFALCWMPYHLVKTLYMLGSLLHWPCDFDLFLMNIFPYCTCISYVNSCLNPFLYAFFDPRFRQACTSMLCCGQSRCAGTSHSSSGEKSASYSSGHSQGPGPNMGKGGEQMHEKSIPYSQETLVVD

IC50 | Compound
12.8 µM | Cc1ccc(SCc2cc(=O)c(OC(=O)c3ccc(Cl)c([N+](=O)[O-])c3)co2)cc1
4.53 µM | O=C(Oc1coc(CSc2ccc(Cl)cc2)cc1=O)c1ccc(Cl)c([N+](=O)[O-])c1
8.27 µM | COc1ccc(SCc2cc(=O)c(OC(=O)c3ccc(Cl)c([N+](=O)[O-])c3)co2)cc1

The next lines start with the molecule.

Compound | IC50
O=C(Oc1coc(CN2CCOCC2)cc1=O)c1ccccc1 | > 79 µM (inactive)
Cc1cc(C)nc(SCc2cc(=O)c(OC(=O)c3ccc(-c4nccs4)cc3)co2)n1 | > 79 µM (inactive)
O=C(Oc1coc(CN2CCOCC2)cc1=O)c1ccc([N+](=O)[O-])cc1 | 16.4 µM
O=C(Oc1coc(CSc2ccc(OC(F)(F)F)cc2)cc1=O)c1ccc(Cl)c([N+](=O)[O-])c1 | inactive
Cc1ccnc(SCc2cc(=O)c(NC(=O)c3ccc([N+](=O)[O-])cc3)co2)n1 | > 79 µM (inactive)
